# Reference: ChEMBL document CHEMBL1152334, “Quassinoid inhibition of AP-1 function does not correlate with cytotoxicity or protein synthesis inhibition” (J Nat Prod, 2009)
# Activity calls are given as the source filed them. The rule behind the calls is not given here.
# What was measured:
# [1] = target: T1, Inhibitor of nuclear factor kappa-B kinase subunit alpha (Homo sapiens) (UniProt O15111); assay: Inhibition of TPA-induced IkappaBalpha phosphorylation in HEK293 whole cell extract at 40.8 uM treated 1 hr before TPA stimulation measured after 18 hrs by immunoblot analysis; assay type: cell-based
# T1 sequence (whole entry): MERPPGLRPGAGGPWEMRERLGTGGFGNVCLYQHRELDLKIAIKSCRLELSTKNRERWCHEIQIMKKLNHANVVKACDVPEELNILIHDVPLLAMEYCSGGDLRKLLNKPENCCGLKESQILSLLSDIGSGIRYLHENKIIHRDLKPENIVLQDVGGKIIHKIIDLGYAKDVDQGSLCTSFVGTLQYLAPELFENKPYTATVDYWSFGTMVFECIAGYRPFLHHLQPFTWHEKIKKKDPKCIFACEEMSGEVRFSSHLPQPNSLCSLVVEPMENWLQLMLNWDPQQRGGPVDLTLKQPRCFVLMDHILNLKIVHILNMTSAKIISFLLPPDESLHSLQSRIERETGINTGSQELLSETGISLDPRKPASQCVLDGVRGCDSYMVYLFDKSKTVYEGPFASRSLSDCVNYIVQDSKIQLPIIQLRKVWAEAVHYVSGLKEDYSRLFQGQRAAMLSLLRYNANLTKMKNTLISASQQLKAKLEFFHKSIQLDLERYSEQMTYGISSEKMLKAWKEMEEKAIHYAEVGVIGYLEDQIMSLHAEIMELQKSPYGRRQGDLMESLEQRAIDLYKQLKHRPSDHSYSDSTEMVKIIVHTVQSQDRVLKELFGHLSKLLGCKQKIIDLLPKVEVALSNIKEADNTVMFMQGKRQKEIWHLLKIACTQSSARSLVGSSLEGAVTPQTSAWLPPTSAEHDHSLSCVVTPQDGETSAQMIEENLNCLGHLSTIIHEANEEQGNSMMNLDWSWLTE
# Summary of the method: (§1)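 HEK293 cells grown in DMEM with 10% FBS at 37 °C and 5% CO2. Cells were pretreated with quassinoid or DMSO for 1 h, then stimulated with TPA (10 ng/mL) for 18 h. Whole-cell extracts were made in RIPA buffer (10 mM Tris-HCl pH 7.5, 1 mM EDTA, 0.1% SDS, 0.1% deoxycholate, protease inhibitor). Immunoblots were probed for phospho-IκB-α, with tubulin as loading control.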
# [2] = target: T1, Inhibitor of nuclear factor kappa-B kinase subunit alpha (Homo sapiens); assay: Inhibition of TPA-induced IkappaBalpha phosphorylation in HEK293 whole cell extract at 20.4 uM treated 1 hr before TPA stimulation measured after 18 hrs by immunoblot analysis; assay type: cell-based; summary of the method: as §1
# [3] = target: Signal transducer and activator of transcription 3 (Homo sapiens) (UniProt P40763); assay: Inhibition of TPA-induced phosphorylation at Tyr705 of Stat3 in HEK293 whole cell extract at 20.4 uM treated 1 hr before TPA stimulation measured after 18 hrs by immunoblot analysis; assay type: cell-based
# Signal transducer and activator of transcription 3 (Homo sapiens), sequence (P40763 whole entry): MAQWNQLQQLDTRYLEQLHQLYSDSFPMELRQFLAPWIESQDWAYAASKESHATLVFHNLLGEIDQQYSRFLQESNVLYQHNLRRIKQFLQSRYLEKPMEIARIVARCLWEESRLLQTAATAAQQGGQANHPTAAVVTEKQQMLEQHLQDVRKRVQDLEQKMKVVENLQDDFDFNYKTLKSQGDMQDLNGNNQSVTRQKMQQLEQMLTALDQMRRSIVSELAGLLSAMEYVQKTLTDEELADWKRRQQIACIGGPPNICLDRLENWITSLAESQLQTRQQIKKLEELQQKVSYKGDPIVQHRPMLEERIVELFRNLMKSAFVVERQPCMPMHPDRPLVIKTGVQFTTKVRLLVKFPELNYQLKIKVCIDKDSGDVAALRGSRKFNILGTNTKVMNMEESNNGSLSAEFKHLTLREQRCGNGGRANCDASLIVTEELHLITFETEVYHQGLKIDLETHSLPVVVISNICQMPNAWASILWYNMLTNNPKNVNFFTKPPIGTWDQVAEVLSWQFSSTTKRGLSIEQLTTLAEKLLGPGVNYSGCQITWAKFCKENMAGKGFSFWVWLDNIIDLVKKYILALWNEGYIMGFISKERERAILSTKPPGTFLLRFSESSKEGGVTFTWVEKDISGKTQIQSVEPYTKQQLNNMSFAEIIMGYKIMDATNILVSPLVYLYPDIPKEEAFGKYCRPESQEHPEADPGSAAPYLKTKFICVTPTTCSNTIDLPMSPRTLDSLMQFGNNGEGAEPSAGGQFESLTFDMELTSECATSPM
# Summary of the method: (§2)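 HEK293 cells were exposed to compound or DMSO for 1 h, then induced with TPA 10 ng/mL for 18 h. Cells were lysed in RIPA buffer (10 mM Tris-HCl pH 7.5, 1 mM EDTA, 0.1% SDS, 0.1% deoxycholate, protease inhibitor). Whole-cell extracts were immunoblotted for phospho-IκB-α and phospho-Stat3 (Tyr705), with tubulin as loading control.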
# [4] = system: HEK293; assay: Inhibition of TPA-induced NF-kappaB transfected in HEK293 cells treated 1 hr before TPA stimulation measured after 18 hrs by luciferase reporter gene assay; assay type: cell-based
# Summary of the method: (§3)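 HEK293 cells were grown in DMEM with 10% FBS at 37 °C and 5% CO2. They were transiently transfected with a luciferase reporter (0.1 µg/well); reporters were AP-1 (four TRE consensus copies from GCN4), NF-κB (five responsive-element copies) or SRE. After 24 h, medium went to DMEM with 0.2% FBS. Cells were pretreated 1 h with compound or DMSO, then given TPA 10 ng/mL for 18 h. Firefly luciferase was read from passive-lysis lysates, TPA alone = 100%, in quadruplicate.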
# [5] = target: Signal transducer and activator of transcription 3 (Homo sapiens) (UniProt P40763); assay: Inhibition of TPA-induced phosphorylation at Tyr705 of Stat3 in HEK293 whole cell extract at 15.8 uM treated 1 hr before TPA stimulation measured after 18 hrs by immunoblot analysis; assay type: cell-based; summary of the method: as §2
# [6] = target: Signal transducer and activator of transcription 3 (Homo sapiens) (UniProt P40763); assay: Inhibition of TPA-induced phosphorylation at Tyr705 of Stat3 in HEK293 whole cell extract at 40.8 uM treated 1 hr before TPA stimulation measured after 18 hrs by immunoblot analysis; assay type: cell-based; summary of the method: as §2
# [7] = target: Signal transducer and activator of transcription 3 (Homo sapiens) (UniProt P40763); assay: Inhibition of TPA-induced phosphorylation at Tyr705 of Stat3 in HEK293 whole cell extract at 31.6 uM treated 1 hr before TPA stimulation measured after 18 hrs by immunoblot analysis; assay type: cell-based; summary of the method: as §2
# [8] = target: Signal transducer and activator of transcription 3 (Homo sapiens) (UniProt P40763); assay: Inhibition of TPA-induced phosphorylation at Tyr705 of Stat3 in HEK293 whole cell extract at 35.5 uM treated 1 hr before TPA stimulation measured after 18 hrs by immunoblot analysis; summary of the method: as §2
# [9] = target: Signal transducer and activator of transcription 3 (Homo sapiens) (UniProt P40763); assay: Inhibition of TPA-induced phosphorylation at Tyr705 of Stat3 in HEK293 whole cell extract at 71.3 uM treated 1 hr before TPA stimulation measured after 18 hrs by immunoblot analysis; assay type: cell-based; summary of the method: as §2
# [10] = system: Nucleic Acid; assay: Inhibition of TPA-induced SRE transfected in HEK293 cells treated 1 hr before TPA stimulation measured after 18 hrs by luciferase reporter gene assay; assay type: cell-based; summary of the method: as §3
# [11] = target: T1, Inhibitor of nuclear factor kappa-B kinase subunit alpha (Homo sapiens); assay: Inhibition of TPA-induced IkappaBalpha phosphorylation in HEK293 whole cell extract at 35.5 uM treated 1 hr before TPA stimulation measured after 18 hrs by immunoblot analysis; summary of the method: as §2
# [12] = system: HeLa; assay: Inhibition of protein synthesis in human HeLa cells assessed as [35S]methionine incorporation into protein treated for 45 mins before [35S]methionine addition by Whatman paper analysis; assay type: functional, cell-based
# [13] = Inhibition of protein synthesis in cell-free extract of mouse Krebs2 cells by SDS-PAGE; assay type: functional
# [14] = Growth inhibition of human NCI60 cells; assay type: functional; conditions: Homo sapiens, NCI60
# [15] = target: T1, Inhibitor of nuclear factor kappa-B kinase subunit alpha (Homo sapiens); assay: Inhibition of TPA-induced IkappaBalpha phosphorylation in HEK293 whole cell extract at 71.3 uM treated 1 hr before TPA stimulation measured after 18 hrs by immunoblot analysis; assay type: cell-based; summary of the method: as §2
# [16] = Growth inhibition of human AP-1 beta-lactamase reporter screening assay cells at 1 uM; conditions: AP-1 reporter cells
# [17] = target: T1, Inhibitor of nuclear factor kappa-B kinase subunit alpha (Homo sapiens); assay: Inhibition of TPA-induced IkappaBalpha phosphorylation in HEK293 whole cell extract at 15.8 uM treated 1 hr before TPA stimulation measured after 18 hrs by immunoblot analysis; assay type: cell-based; summary of the method: as §2
# [18] = target: T1, Inhibitor of nuclear factor kappa-B kinase subunit alpha (Homo sapiens); assay: Inhibition of TPA-induced IkappaBalpha phosphorylation in HEK293 whole cell extract at 31.6 uM treated 1 hr before TPA stimulation measured after 18 hrs by immunoblot analysis; assay type: cell-based; summary of the method: as §2
Structure (SMILES),inhibition [1],inhibition [2],inhibition [3],inhibition [4],inhibition [5],inhibition [6],inhibition [7],inhibition [8],inhibition [9],inhibition [10],inhibition [11],IC50 [12] [nM],IC50 [13] [nM],GI50 [14] [nM],inhibition [15],inhibition at 1 µM [16] [%],inhibition [17],inhibition [18]
CC[C@](C)(O)C(=O)O[C@H]1C(=O)O[C@@H]2C[C@H]3C(C)=CC(=O)[C@@H](O)[C@]3(C)[C@H]3[C@@]4(O)OC[C@]32[C@@H]1[C@@H](C)[C@H]4O (stereo in doubt; 4),Active,Active,inactive,Dose-dependent effect,inactive,inactive,inactive,inactive,inactive,Dose-dependent effect,,,,,,,,
CC(C)=CC(=O)O[C@@H]1[C@H]2C(C)=C[C@H](O)[C@@H](O)[C@]2(C)[C@H]2[C@]3(O)OC[C@@]24[C@@H]1OC(=O)C[C@H]4[C@@H](C)[C@H]3O,,,inactive,Dose-dependent effect,inactive,inactive,inactive,inactive,inactive,Dose-dependent effect,Active,670,910,260,Active,,,
CCC(C)C(=O)O[C@H]1C(=O)O[C@@H]2C[C@H]3C(C)=CC(=O)[C@@H](O)[C@]3(C)[C@H]3[C@]4(O)OC[C@]32[C@@H]1[C@@H](C)[C@H]4O (some centres not stated) [AILANTHINONE],,,inactive,Dose-dependent effect,inactive,inactive,inactive,inactive,inactive,Dose-dependent effect,,3.4,420,31000,,< 25,Active,Active
